Data: ChEMBL document CHEMBL1649411, “Potent antitumor mimetics of annonaceous acetogenins embedded with an aromatic moiety in the left hydrocarbon chain part” (J Med Chem, 2011)

Assays:
SGC-7901 = assay: Cytotoxicity against human SGC7901 cells after 72 hrs by MTT assay; assay type: functional; details: SGC-7901, 72 h
Method in brief: (§1)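 Cells were grown in DMEM with penicillin-streptomycin, L-glutamine and 10% FBS, then seeded at 5 × 10³ cells/well. MTT (5 mg mL^-1 stock) was added for 4 h, then dissolved in DMSO. A570 was read against a 690 nm reference, with at least four replicates. Inhibition was calculated versus blank-corrected vehicle control, giving GI50.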

A549 = assay: Cytotoxicity against human A549 cells after 72 hrs by MTT assay; assay type: functional; details: A549, 72 h; method in brief: as §1
MCF7 = assay: Cytotoxicity against human MCF7 cells after 72 hrs by MTT assay; assay type: functional; details: MCF7, 72 h; method in brief: as §1
HCT-116 = assay: Cytotoxicity against human HCT116 cells after 72 hrs by MTT assay; assay type: functional; details: HCT-116, 72 h
Method in brief: (§2)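 Cells were maintained in F12/DMEM with penicillin-streptomycin, L-glutamine and 10% FBS, and plated at 5 × 10³ cells/well. Sixteen hours later, medium containing compound ([…]) or DMSO vehicle was added for 72 h. MTT (5 mg mL^-1 stock) was applied for 4 h and formazan dissolved in DMSO. Absorbance was read at 570/690 nm in at least quadruplicate. Growth inhibition versus blank-corrected controls gave GI50.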

HT-29 = assay: Cytotoxicity against human HT-29 cells after 72 hrs by MTT assay; assay type: functional; details: HT-29, 72 h; method in brief: as §2
[1] = Cytotoxicity against HLF after 72 hrs by MTT assay; assay type: cell-based; details: human, HLF cells; method in brief: as §1
[2] = Cytotoxicity against human BEAS2B cells after 72 hrs by MTT assay; assay type: cell-based, BEAS-2B; method in brief: as §1

SMILES	GI50 (SGC-7901) [µM]	GI50 (A549) [µM]	GI50 (MCF7) [µM]	GI50 (HCT-116) [µM]	GI50 (HT-29) [µM]	GI50 at 72 h [1] [µM]	GI50 at 72 h [2] [µM]
CCCCCC[C@H](O)COCCOC[C@@H](O)CCCCC(O)CCCCCCCC1=C[C@H](C)OC1=O (stereo partly specified)	2	10.8	5.8	4.2	19.4	11.1	> 100
C[C@H]1C=C(CCCCCCCC(O)CCCC[C@H](O)COCCOC[C@@H](O)CCCc2ccc(-c3ccccc3)cc2)C(=O)O1 (stereo partly specified)	0.02	0.177	0.154	0.134	0.355	> 100	> 100
C[C@H]1C=C(CCCCCCCC(O)CCCC[C@H](O)COCCOC[C@@H](O)CCCCC2CCCCC2)C(=O)O1 (stereo partly specified)	0.75	4.5	1.8	1.6	5.4	5.5	61
C[C@H]1C=C(CCCCCCCC(O)CCCC[C@H](O)COCCOC[C@@H](O)CCCc2ccccc2)C(=O)O1 (stereo partly specified)	0.275	0.773	0.84	0.394	1.1	7.4	> 100
COc1ccc2cc(CCC[C@H](O)COCCOC[C@@H](O)CCCCC(O)CCCCCCCC3=C[C@H](C)OC3=O)ccc2c1 (stereo partly specified)	0.082	3.7	12.6	1.1	1.1	10	> 100
COc1ccc(CCC[C@H](O)COCCOC[C@@H](O)CCCCC(O)CCCCCCCC2=C[C@H](C)OC2=O)cc1 (stereo partly specified)	0.198	4.5	23.3	2.3	4.3	11.3	> 100
C[C@H]1C=C(CCCCCCCC(O)CCCC[C@H](O)COCCOC[C@@H](O)CCCc2cccc(O)c2)C(=O)O1 (stereo partly specified)	1	6	24.5	2.8	69	> 100	> 100
CCCCCCCCCC[C@H](O)COCCOC[C@@H](O)CCCCCCCCCCCCC1=C[C@H](C)OC1=O	0.065	0.305	0.276	0.113	0.291	20.9	120
